Source: paper PMC9826232 (Chemmedchem, 2022)

Tests used:
NCI‐H441 (G12 V) = experiment: CellTiter-Glo cell viability assay, NCI-H441; type: cell-based; conditions: Homo sapiens, NCI-H441, 72 h, read-out: Cellular activity IC50, NCI‐H441 (G12 V)
In short: (§1)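 Cells seeded, then held 24 h at 37 °C/5 % CO2 before test compound in DMSO was added at various concentrations. Plates were incubated a further 72 h at 37 °C, 5 % CO2, humidified. Controls were DMSO vehicle and 10 μM staurosporine. CellTiter-Glo reagent was added at equal volume to the medium, then 2 min shaking and 10 min at room temperature before luminescence (ATP) reading. IC50 from dose-response fit; plates accepted only if Z' ≥0.5, from 16 control values each.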

HCT15 (G13D) = experiment: CellTiter-Glo cell viability assay, HCT15; type: cell-based; conditions: Homo sapiens, HCT-15, 72 h, read-out: Cellular activity IC50, HCT15 (G13D)
In short: as §1

tErk in A375 cells = experiment: HTRF assay, tErk in A375; type: cell-based; conditions: Homo sapiens, A-375, read-out: tErk IC50
A549 (G12S) = experiment: CellTiter-Glo cell viability assay, A549; type: cell-based; conditions: Homo sapiens, A549, 72 h, read-out: Cellular activity IC50, A549 (G12S)
In short: as §1

tAkt in A375 cells = experiment: HTRF assay, tAkt in A375; type: cell-based; conditions: Homo sapiens, A-375, read-out: tAkt IC50
[1] = Control assay for nucleotide exchange assay; conditions: 3 mM compound; percent of control
pAkt in A375 cells = experiment: HTRF assay of downstream phosphorylation, pAkt in A375; type: cell-based; conditions: Homo sapiens, A-375, read-out: pAkt IC50
tAkt in SNU‐1 cells = experiment: HTRF assay, tAkt in SNU-1; type: cell-based; conditions: Homo sapiens, SNU1, read-out: tAkt IC50
In short: (§2)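 Test compound was given as a 3-fold 8-point series, top 330 μM final, 1 % DMSO, for 1 h. EGF at 3 nM final was then added for 15 min. Cells were lysed 30 min at room temperature. TR-FRET antibody detection followed after 20 h at room temperature; read-out gave IC50.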

tErk in SNU‐1 cells = experiment: HTRF assay, tErk in SNU-1; type: cell-based; conditions: Homo sapiens, SNU1, read-out: tErk IC50
In short: as §2

K‐Ras wild type protein = K‐Ras wild type protein (Homo sapiens, UniProt P01116); experiment: Nucleotide exchange assay; type: biochemical
K‐Ras wild type protein, sequence (P01116 1-188 isoform P01116-2): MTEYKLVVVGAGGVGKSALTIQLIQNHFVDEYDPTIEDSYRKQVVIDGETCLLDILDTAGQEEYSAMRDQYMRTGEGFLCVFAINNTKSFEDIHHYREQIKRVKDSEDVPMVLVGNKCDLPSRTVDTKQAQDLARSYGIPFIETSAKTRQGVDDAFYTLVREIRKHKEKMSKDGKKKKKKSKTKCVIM
In short: (§3)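 SOS1 (final 30.2 nM for G12D, 4.6 nM for wild type) and GTP (1 μM final) follow. Incubated overnight at room temperature, then GDP detection reagent for 1 h. Luminescence read; IC50 from sigmoidal curves.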

[2] = system: Ras mutant tumor cell lines; experiment: Tumor cell assays, all tested cell lines; type: cell-based; conditions: read-out: IC50 values for all tested cell lines
In short: as §1

H358 (G12 C) = experiment: CellTiter-Glo cell viability assay, H358; type: cell-based; conditions: Homo sapiens, NCI-H358, 72 h, read-out: Cellular activity IC50, H358 (G12 C)
In short: as §1

pAkt in SNU‐1 cells = experiment: HTRF assay of downstream phosphorylation, pAkt in SNU-1; type: cell-based; conditions: Homo sapiens, SNU1, read-out: pAkt IC50
In short: as §2

[3] = Stability in cell culture medium; type: in vitro ADME; conditions: for stability in cell culture medium: 24 h
K‐Ras(G12D) = K‐Ras(G12D) (Homo sapiens, UniProt P01116, G12D); experiment: Nucleotide exchange assay; type: biochemical
K‐Ras(G12D), sequence (P01116 1-188 isoform P01116-2 G12D): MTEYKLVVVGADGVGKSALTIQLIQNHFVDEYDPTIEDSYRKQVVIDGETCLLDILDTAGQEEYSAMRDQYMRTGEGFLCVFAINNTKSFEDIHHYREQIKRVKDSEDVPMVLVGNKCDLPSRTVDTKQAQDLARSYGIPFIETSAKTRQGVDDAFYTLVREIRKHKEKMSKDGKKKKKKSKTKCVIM
In short: as §3

pErk in A375 cells = experiment: HTRF assay of downstream phosphorylation, pErk in A375; type: cell-based; conditions: Homo sapiens, A-375, read-out: pErk IC50
pErk in SNU‐1 cells = experiment: HTRF assay of downstream phosphorylation, pErk in SNU-1; type: cell-based; conditions: Homo sapiens, SNU1, read-out: pErk IC50
In short: as §2

SNU‐1 (G12D) = experiment: CellTiter-Glo cell viability assay, SNU-1; type: cell-based; conditions: Homo sapiens, SNU1, 72 h, read-out: Cellular activity IC50, SNU‐1 (G12D)
In short: as §1

K‐Ras4B = K‐Ras4B (Homo sapiens, UniProt P01116); experiment: NMR titration experiments; type: binding
K‐Ras4B, sequence (P01116 1-188 isoform P01116-2): as the sequence (P01116 1-188 isoform P01116-2) above
In short: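 GDP-bound K-Ras4B was titrated with test compound and followed by NMR chemical shift perturbation; KD derived from the titration.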

[4] = Stability in human plasma solution; type: in vitro ADME; conditions: over 24 h
(GDP)K‐Ras4B = (GDP)K‐Ras4B (Homo sapiens, UniProt P01116); experiment: MST; type: binding
(GDP)K‐Ras4B, sequence (P01116 1-188 isoform P01116-2): as above

(GTP)K‐Ras4B = (GTP)K‐Ras4B (Homo sapiens, UniProt P01116); experiment: MST; type: binding
(GTP)K‐Ras4B, sequence (P01116 1-188 isoform P01116-2): as above

Compound | IC50 (HCT15 (G13D)) [µM] | IC50 (A549 (G12S)) [µM] | IC50 (K‐Ras wild type protein) [µM] | IC50 (H358 (G12 C)) [µM] | IC50 (K‐Ras(G12D)) [µM] | IC50 (SNU‐1 (G12D)) [µM] | IC50 (NCI‐H441 (G12 V)) [µM] | WT %CRTL (3 mM) [1] [%] | further results
Oc1ccc(C(=NNc2ccc(Cl)cc2)c2ccc(O)cc2)cc1 [7 d, 4,4′‐((2‐(4‐Chlorophenyl)hydrazinylidene)‐methylene)diphenol] | 27.4 ± 4.5 | 30.1 ± 9 | 1300 ± 417 | 40.2 ± 1 | 475 | 31.2 ± 6.8 | 29.3 ± 4.1 | 84 | IC50 [2]: 20 to 30 µM; cell culture medium stability [3]: 0.4%
Oc1ccc(C(=NNc2ccc(C(F)(F)F)cc2)c2ccc(O)cc2)cc1 [7 e, 4,4′‐((2‐(4‐(Trifluoromethyl)phenyl)‐hydrazinylidene)methylene)diphenol] | 12.5 ± 1.4 | 11.9 ± 0.7 | 1070 ± 312 | 15.1 ± 1.2 | 628 ± 170 | 16.7 ± 1.9 | 13.4 ± 2.7 | 90 | IC50 (tErk in A375 cells): > 1000 µM; IC50 (tAkt in A375 cells): > 1000 µM; IC50 (pAkt in A375 cells): > 1000 µM; IC50 (tAkt in SNU‐1 cells): > 1000 µM; IC50 (tErk in SNU‐1 cells): > 1000 µM; IC50 (pAkt in SNU‐1 cells): 431 µM; stability in cell culture medium [3]: completely stable; IC50 (pErk in A375 cells): > 1000 µM; IC50 (pErk in SNU‐1 cells): 520 µM
Oc1ccc(C(=NNc2ccccn2)c2ccc(O)cc2)cc1 [7 f, 4,4′‐((2‐(Pyridin‐2‐yl)hydrazinylidene)‐methylene)diphenol] | – | 67 ± 1.8 | 2610 ± 225 | – | 1910 ± 98 | 71.1 ± 11.3 | 65.8 ± 37.3 | 98 | –
COc1ccc(S(=O)(=O)NN=C(c2ccc(O)cc2)c2ccc(O)cc2)cc1 [8 b, N′‐(bis(4‐hydroxyphenyl)methylene)‐4‐methoxybenzenesulfonohydrazide] | 219 ± 43 | 184 ± 12 | 1620 ± 565 | 161 ± 9 | 1290 ± 307 | 154 ± 30 | 260 ± 45 | 89 | –
O=S(=O)(NN=C(c1ccc(O)cc1)c1ccc(O)cc1)c1ccc(Br)cc1 [8 d, N′‐(bis(4‐hydroxyphenyl)methylene)‐4‐bromobenzenesulfonohydrazide] | 96.6 ± 14.5 | 91.8 ± 7.4 | 2220 ± 519 | 82.8 ± 8.4 | 850 ± 120 | 88.7 ± 23.9 | 105 ± 8 | 93 | –
O=S(=O)(NN=C(c1ccc(O)cc1)c1ccc(O)cc1)c1ccc(OC(F)(F)F)cc1 [8 f, N′‐(bis(4‐hydroxyphenyl)methylene)‐4‐(trifluoromethoxy)benzenesulfonohydrazide] | 112 ± 10 | 111 ± 10 | 1650 ± 731 | 104 ± 3 | 858 ± 55 | 110 ± 24 | 179 ± 43 | 92 | –
N#Cc1ccc(S(=O)(=O)NN=C(c2ccc(O)cc2)c2ccc(O)cc2)cc1 [8 g, N′‐(bis(4‐hydroxyphenyl)methylene)‐4‐cyanobenzenesulfonohydrazide] | > 30 | > 30 | 1500 ± 572 | > 30 | > 3000 | > 30 | > 30 | 86 | –
O=C(c1ccc(O)cc1)c1ccc(O)cc1 [compound 9, 4,4’‐Dihydroxybenzophenone, reference compound] | – | > 300 | 1330 ± 104 | – | 1210 ± 116 | 187 ± 19 | > 300 | – | Kd (K‐Ras4B): 9100 ± 3900 µM
O=C(NN=C(c1ccc(O)cc1)c1ccc(O)cc1)c1ccccc1 [compound 10, N′‐(Bis(4‐hydroxyphenyl)methylene)‐benzohydrazide] | – | 112 ± 3 | > 3000 | – | > 3000 | 173 ± 1 | 158 ± 3 | 93 | –
Oc1ccc(C(=NOCc2ccccc2)c2ccc(O)cc2)cc1 [compound 11, Bis(4‐hydroxyphenyl)methanone‐O‐benzyl oxime] | 43.9 ± 1.8 | 54.3 ± 3.6 | 1330 ± 343 | 58.6 ± 0.5 | 431 ± 22 | 41.7 ± 4.2 | 62.2 ± 4.8 | 98 | stability in human plasma solution [4]: 92%; IC50 (tErk in A375 cells): 77.2 µM; IC50 (tAkt in A375 cells): 749 µM; Kd ((GDP)K‐Ras4B): 89 µM; IC50 (pAkt in A375 cells): > 1000 µM; IC50 (tAkt in SNU‐1 cells): 475 µM; IC50 (tErk in SNU‐1 cells): > 1000 µM; IC50 (pAkt in SNU‐1 cells): 47.7 µM; stability in cell culture medium [3]: completely stable; Kd ((GTP)K‐Ras4B): 602 µM; IC50 (pErk in A375 cells): 48.8 µM; IC50 (pErk in SNU‐1 cells): 218 µM
O=C(c1nc2cccc(O)c2[nH]1)c1cc2cccc(O)c2o1 [compound 12, (7‐Hydroxy‐1H‐benzimidazol‐2‐yl)‐(7‐hydroxybenzofuran‐2‐yl)methanon] | 37.7 ± 0.4 | 45.3 ± 1.5 | 1100 ± 381 | 37.7 ± 1.3 | 340 ± 72 | 34.5 ± 2.1 | 47.4 ± 3 | 75 | Kd (K‐Ras4B): 500 ± 100 µM; fold stronger binding to K‐Ras4B than DHBP (K‐Ras4B; NMR titration KD ratio versus DHBP): 18 fold; Kd ((GDP)K‐Ras4B): 59 µM; Kd ((GTP)K‐Ras4B): 34 µM

The remaining compounds from weak to strong by IC50 (K‐Ras wild type protein), led by results:

IC50 (HCT15 (G13D)) [µM] | IC50 (A549 (G12S)) [µM] | IC50 (K‐Ras wild type protein) [µM] | IC50 (H358 (G12 C)) [µM] | IC50 (K‐Ras(G12D)) [µM] | IC50 (SNU‐1 (G12D)) [µM] | Compound | IC50 (NCI‐H441 (G12 V)) [µM] | WT %CRTL (3 mM) [1] [%] | further results
85 ± 9.2 | 71.3 ± 6.5 | 1050 ± 405 | 69.8 ± 2.4 | 583 ± 146 | 81 ± 26.3 | O=S(=O)(NN=C(c1ccc(O)cc1)c1ccc(O)cc1)c1ccc(Cl)cc1 [8 c, N′‐(bis(4‐hydroxyphenyl)methylene)‐4‐chlorobenzenesulfonohydrazide] | 102 ± 16 | 91 | IC50 (tErk in A375 cells): 255 µM; IC50 (tAkt in A375 cells): > 1000 µM; IC50 (pAkt in A375 cells): > 1000 µM; IC50 (tAkt in SNU‐1 cells): 586 µM; IC50 (tErk in SNU‐1 cells): > 875 µM; IC50 (pAkt in SNU‐1 cells): 96.6 µM; IC50 (pErk in A375 cells): 203 µM; IC50 (pErk in SNU‐1 cells): 240 µM
17.6 ± 13.4 | 28.7 ± 4.7 | 1040 ± 427 | 33.7 ± 0.6 | 413 ± 28 | 23.7 ± 14.4 | Oc1ccc(C(=NNc2ccc(F)cc2)c2ccc(O)cc2)cc1 [7 c, 4,4′‐((2‐(4‐Fluorophenyl)hydrazinylidene)‐methylene)diphenol] | 24.7 ± 8.3 | 83 | IC50 (tErk in A375 cells): 491 µM; IC50 (tAkt in A375 cells): > 1000 µM; IC50 (pAkt in A375 cells): > 1000 µM; IC50 (tAkt in SNU‐1 cells): > 1000 µM; IC50 (tErk in SNU‐1 cells): > 550 µM; IC50 [2]: 20 to 30 µM; IC50 (pAkt in SNU‐1 cells): 95.3 µM; cell culture medium stability [3]: 2.2%; IC50 (pErk in A375 cells): 415 µM; IC50 (pErk in SNU‐1 cells): 455 µM
113 ± 13 | 105 ± 2 | 1030 ± 371 | 109 ± 3 | 1310 ± 389 | 92.1 ± 12 | O=S(=O)(NN=C(c1ccc(O)cc1)c1ccc(O)cc1)c1ccccc1 [8 a, N′‐(bis(4‐hydroxyphenyl)methylene)benzene‐sulfonohydrazide] | 157 ± 54 | 91 | –
– | – | 334 ± 5 | – | 409 ± 32 | 52.7 ± 0.3 | O=C(c1nc2cc(O)ccc2[nH]1)c1cc2cccc(O)c2o1 [compound 13, (5‐Hydroxy‐1H‐benzo[d]imidazol‐2‐yl)(7‐hydroxybenzofuran‐ 2‐yl)methanone] | 54.5 ± 0.2 | – | –
51.1 ± 1.2 | 49.8 ± 2.1 | 298 ± 196 | 49.2 ± 0.9 | 255 | 46.8 ± 1.7 | O=[N+]([O-])c1ccc(S(=O)(=O)NN=C(c2ccc(O)cc2)c2ccc(O)cc2)cc1 [8 e, N′‐(bis(4‐hydroxyphenyl)methylene)‐4‐nitrobenzenesulfonohydrazide] | 58.4 ± 6.9 | – | –
